Activity calls are given as the source filed them.
How the values were obtained:
[1] = molecular target: Muscarinic acetylcholine receptor (Rattus norvegicus) (UniProt P08482+P08483+P08485+P08911+P10980); assay: Inhibition of rat muscarinic receptor at 10 uM
Rattus norvegicus [2] = species on record: Rattus norvegicus; assay: Inhibition of rat Opiate receptor at 10 uM
Rattus norvegicus [3] = species on record: Rattus norvegicus; assay: Inhibition of rat 5-HT receptor at 10 uM
[4] = molecular target: 5-hydroxytryptamine receptor 1A (Homo sapiens) (UniProt P08908); assay: Inhibition of human 5-HT1A receptor at 10 uM
[5] = molecular target: 5-hydroxytryptamine receptor 2B (Homo sapiens) (UniProt P41595); assay: Inhibition of human 5-HT2B receptor at 10 uM
Homo sapiens = species on record: Homo sapiens; assay: Inhibition of human sst receptor at 10 uM
[6] = molecular target: Glucocorticoid receptor (Homo sapiens) (UniProt P04150); assay: Inhibition of human GR at 10 uM
[7] = molecular target: Estrogen receptor (Homo sapiens) (UniProt P03372); assay: Inhibition of human ERalpha at 10 uM
[8] = molecular target: Progesterone receptor (Homo sapiens) (UniProt P06401); assay: Inhibition of human PR at 10 uM
Rattus norvegicus [9] = species on record: Rattus norvegicus; assay: Inhibition of rat sodium channel site2 at 10 uM
Rattus norvegicus [10] = species on record: Rattus norvegicus; assay: Inhibition of rat chloride channel at 10 uM
[11] = molecular target: Sodium-dependent noradrenaline transporter (Homo sapiens) (UniProt P23975); assay: Inhibition of human NE transporter at 10 uM
[12] = molecular target: Sodium-dependent dopamine transporter (Rattus norvegicus) (UniProt P23977); assay: Inhibition of rat DA transporter at 10 uM
Rattus norvegicus [13] = species on record: Rattus norvegicus; assay: Inhibition of rat choline transporter at 10 uM
Rattus norvegicus [14] = species on record: Rattus norvegicus; assay: Inhibition of rat GABA transporter at 10 uM
Trypsin = Trypsin (Homo sapiens, UniProt P07477+P07478+P35030); assay: Inhibition of human trypsin; assay type: protein assay
[15] = Inhibition of human Tryptase
Plasma [16] = assay: Anticoagulant activity in Sprague-Dawley rat plasma assessed as concentration required to double the prothrombin based clotting at 30 mg/kg, id; assay type: functional; conditions: route intraduodenal
Rattus norvegicus [17] = assay: Anticoagulant activity against Sprague-Dawley rat arterial thrombosis model induced by topical application of Fecl2; assay type: functional; conditions: Rattus norvegicus, Sprague-Dawley, oral
Outline: (§1)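 Rat carotid artery thrombosis: vehicle (PEG-400) or compound given by 1 mL/kg gavage at 0 min (5, 10, 15, 30 mg/kg; n = 5, 6, 6, 4; vehicle n = 8), with aspirin 10 mg/kg iv 15 min before FeCl2. Rats anesthetized at 30 min. 50% FeCl2 applied topically at 60 min for 10 min. Thrombus weight taken 1 h later. ANOVA with Dunnett's test.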

Rattus norvegicus [18] = assay: Anticoagulant activity in Fecl2-induced po dosed Sprague-Dawley rat vena cava thrombosis model assessed as inhibition of thrombus weight; assay type: functional
Outline: (§2)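 Rat vena cava thrombosis: vehicle (PEG-400) or compound at 5, 10, 15, 30 mg/kg (n = 5 per group) given by 1 mL/kg gavage at 0 min. Rats anesthetized at 30 min. 15% FeCl2 applied topically to the vena cava at 60 min for 2 min. Thrombus weight determined 1 h after FeCl2.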

Rattus norvegicus [19] = assay: Anticoagulant activity in Fecl2-induced Sprague-Dawley rat vena cava thrombosis model assessed as inhibition of thrombus weight at 15 mg/kg, po; assay type: functional; outline: as §2
Rattus norvegicus [20] = assay: Anticoagulant activity against […] Sprague-Dawley rat carotid artery thrombosis assessed as decreasing thrombosis weight at 10 mg/kg, po; assay type: functional; design: scale not given: the % may be the effect or the level left; outline: as §1
[21] = molecular target: Beta-2 adrenergic receptor (Homo sapiens) (UniProt P07550); assay: Inhibition of human beta-2 adrenergic receptor at 10 uM
[22] = molecular target: Beta-1 adrenergic receptor (Homo sapiens) (UniProt P08588); assay: Inhibition of human beta-1 adrenergic receptor at 10 uM
[23] = molecular target: Adrenergic receptor alpha-2 (Rattus norvegicus) (UniProt P22086+P19328+P22909); assay: Inhibition of rat alpha-2 adrenergic receptor at 10 uM
[24] = molecular target: Adrenergic receptor alpha-1 (Rattus norvegicus) (UniProt P15823+P23944+P43140); assay: Inhibition of rat alpha-1 adrenergic receptor at 10 uM
[25] = molecular target: Adenosine receptor A1 (Homo sapiens) (UniProt P30542); assay: Inhibition of human A1 receptor at 10 uM
[26] = Inhibition of sodium channel
Plasma [27] = assay: Anticoagulant activity in human plasma assessed as concentration required to double the prothrombin based clotting time after 30 seconds; assay type: functional
Outline: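 Human plasma prothrombin-based clotting time; value is the inhibitor concentration that doubles the clotting time, averaged from two independent determinations.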

[28] = molecular target: Cholecystokinin receptor type A (Homo sapiens) (UniProt P32238); assay: Inhibition of human CCKA receptor at 10 uM
[29] = molecular target: D(1A) dopamine receptor (Homo sapiens) (UniProt P21728); assay: Inhibition of human dopamine D1 receptor at 10 uM
[30] = molecular target: D(2) dopamine receptor (Homo sapiens) (UniProt P14416); assay: Inhibition of human dopamine D2S receptor at 10 uM
Rattus norvegicus [31] = species on record: Rattus norvegicus; assay: Inhibition of rat AMPA receptor at 10 uM
Rattus norvegicus [32] = species on record: Rattus norvegicus; assay: Inhibition of rat Kainate receptor at 10 uM
[33] = molecular target: Glutamate NMDA receptor (Rattus norvegicus) (UniProt P35439+Q00959+Q00960+Q00961+Q62645+Q8VHN2+Q9R1M7); assay: Inhibition of rat NMDA receptor at 10 uM; assay type: protein-complex assay
[34] = molecular target: Histamine H1 receptor (Cavia porcellus) (UniProt P31389); assay: Inhibition of guinea pig H1 receptor
[35] = molecular target: Histamine H2 receptor (Cavia porcellus) (UniProt P47747); assay: Inhibition of guinea pig H2 receptor at 10 uM
Rattus norvegicus [36] = assay: Anticoagulant activity against Sprague-Dawley rat carotid artery thrombosis induced by FeCl2 in aspirin-treated rats assessed as decreasing thrombosis weight at 15 mg/kg, po; design: scale not given: the % may be the effect or the level left
Rattus norvegicus [37] = assay: Anticoagulant activity against Sprague-Dawley rat carotid artery thrombosis induced by FeCl2 in aspirin-treated rats assessed as decreasing thrombosis weight at 30 mg/kg, po; design: scale not given: the % may be the effect or the level left

Sequence of 5-hydroxytryptamine receptor 2B (Homo sapiens) (P41595 whole entry): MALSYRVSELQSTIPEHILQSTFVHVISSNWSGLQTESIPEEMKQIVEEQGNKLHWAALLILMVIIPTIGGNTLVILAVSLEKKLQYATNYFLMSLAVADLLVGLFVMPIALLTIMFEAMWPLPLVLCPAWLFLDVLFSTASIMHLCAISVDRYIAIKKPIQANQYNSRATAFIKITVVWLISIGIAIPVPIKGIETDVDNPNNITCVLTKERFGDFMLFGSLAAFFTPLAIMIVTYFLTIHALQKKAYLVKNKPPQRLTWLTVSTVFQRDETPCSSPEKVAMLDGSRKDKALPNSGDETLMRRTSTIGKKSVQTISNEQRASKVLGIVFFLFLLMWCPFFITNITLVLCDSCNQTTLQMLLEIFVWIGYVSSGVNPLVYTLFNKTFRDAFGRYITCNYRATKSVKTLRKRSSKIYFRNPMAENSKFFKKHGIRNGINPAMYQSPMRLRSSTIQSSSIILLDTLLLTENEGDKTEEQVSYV
Sequence of D(1A) dopamine receptor (Homo sapiens) (P21728 whole entry): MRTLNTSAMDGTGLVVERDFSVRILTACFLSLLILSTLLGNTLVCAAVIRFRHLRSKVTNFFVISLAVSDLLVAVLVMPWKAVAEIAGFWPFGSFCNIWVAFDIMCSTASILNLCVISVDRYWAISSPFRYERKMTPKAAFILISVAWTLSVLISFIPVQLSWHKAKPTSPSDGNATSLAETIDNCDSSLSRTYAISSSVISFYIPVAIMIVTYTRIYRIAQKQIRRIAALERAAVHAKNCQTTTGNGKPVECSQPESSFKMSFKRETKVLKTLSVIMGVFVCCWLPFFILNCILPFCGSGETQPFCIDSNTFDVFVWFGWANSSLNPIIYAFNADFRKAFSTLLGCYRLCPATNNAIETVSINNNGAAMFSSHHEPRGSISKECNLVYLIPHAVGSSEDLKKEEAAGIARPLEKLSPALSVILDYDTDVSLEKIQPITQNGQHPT
Sequence of Beta-2 adrenergic receptor (Homo sapiens) (P07550 whole entry, looked up): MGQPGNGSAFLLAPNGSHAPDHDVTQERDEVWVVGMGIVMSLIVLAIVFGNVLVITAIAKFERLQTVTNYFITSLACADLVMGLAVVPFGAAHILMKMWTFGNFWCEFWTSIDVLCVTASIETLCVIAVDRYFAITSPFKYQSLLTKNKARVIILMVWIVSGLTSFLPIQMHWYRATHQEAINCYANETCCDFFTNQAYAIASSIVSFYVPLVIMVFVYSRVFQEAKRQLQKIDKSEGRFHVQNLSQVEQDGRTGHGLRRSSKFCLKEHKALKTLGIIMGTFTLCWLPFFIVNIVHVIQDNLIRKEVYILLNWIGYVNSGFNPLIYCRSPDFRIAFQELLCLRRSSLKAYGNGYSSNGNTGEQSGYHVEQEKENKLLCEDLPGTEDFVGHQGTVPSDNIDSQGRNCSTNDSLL
Sequence of Sodium-dependent noradrenaline transporter (Homo sapiens) (P23975 whole entry): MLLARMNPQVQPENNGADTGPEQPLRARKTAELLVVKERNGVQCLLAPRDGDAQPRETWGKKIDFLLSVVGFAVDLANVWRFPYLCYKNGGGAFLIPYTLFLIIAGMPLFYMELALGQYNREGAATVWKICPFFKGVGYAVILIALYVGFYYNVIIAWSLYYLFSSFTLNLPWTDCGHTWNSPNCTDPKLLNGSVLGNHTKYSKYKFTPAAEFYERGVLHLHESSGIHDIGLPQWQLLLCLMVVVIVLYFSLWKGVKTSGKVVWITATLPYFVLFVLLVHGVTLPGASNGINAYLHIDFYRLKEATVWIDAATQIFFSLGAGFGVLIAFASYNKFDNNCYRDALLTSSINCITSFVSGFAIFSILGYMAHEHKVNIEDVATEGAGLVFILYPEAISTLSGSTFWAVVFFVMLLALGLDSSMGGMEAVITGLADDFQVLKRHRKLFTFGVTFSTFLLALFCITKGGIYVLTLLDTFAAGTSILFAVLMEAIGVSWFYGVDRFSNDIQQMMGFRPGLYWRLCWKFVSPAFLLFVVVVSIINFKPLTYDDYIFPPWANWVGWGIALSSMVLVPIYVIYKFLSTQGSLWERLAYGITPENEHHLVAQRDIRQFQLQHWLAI
Sequence of Estrogen receptor (Homo sapiens) (P03372 whole entry): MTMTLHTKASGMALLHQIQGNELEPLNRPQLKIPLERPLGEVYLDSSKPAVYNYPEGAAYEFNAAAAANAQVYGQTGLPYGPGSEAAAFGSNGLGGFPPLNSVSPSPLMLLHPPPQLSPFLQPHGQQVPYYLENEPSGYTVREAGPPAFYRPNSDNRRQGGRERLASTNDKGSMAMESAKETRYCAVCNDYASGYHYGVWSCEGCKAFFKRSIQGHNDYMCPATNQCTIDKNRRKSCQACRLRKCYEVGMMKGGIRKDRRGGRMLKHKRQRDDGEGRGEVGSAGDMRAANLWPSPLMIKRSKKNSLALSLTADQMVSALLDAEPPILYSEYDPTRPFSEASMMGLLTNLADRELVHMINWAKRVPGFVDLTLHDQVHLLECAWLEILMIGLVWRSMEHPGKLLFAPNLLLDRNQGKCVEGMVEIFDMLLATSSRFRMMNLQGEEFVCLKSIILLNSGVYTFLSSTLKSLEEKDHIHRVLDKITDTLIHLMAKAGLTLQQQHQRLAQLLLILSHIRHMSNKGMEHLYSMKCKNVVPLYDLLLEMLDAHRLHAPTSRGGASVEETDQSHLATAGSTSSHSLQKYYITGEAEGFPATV
Sequence of 5-hydroxytryptamine receptor 1A (Homo sapiens) (P08908 whole entry): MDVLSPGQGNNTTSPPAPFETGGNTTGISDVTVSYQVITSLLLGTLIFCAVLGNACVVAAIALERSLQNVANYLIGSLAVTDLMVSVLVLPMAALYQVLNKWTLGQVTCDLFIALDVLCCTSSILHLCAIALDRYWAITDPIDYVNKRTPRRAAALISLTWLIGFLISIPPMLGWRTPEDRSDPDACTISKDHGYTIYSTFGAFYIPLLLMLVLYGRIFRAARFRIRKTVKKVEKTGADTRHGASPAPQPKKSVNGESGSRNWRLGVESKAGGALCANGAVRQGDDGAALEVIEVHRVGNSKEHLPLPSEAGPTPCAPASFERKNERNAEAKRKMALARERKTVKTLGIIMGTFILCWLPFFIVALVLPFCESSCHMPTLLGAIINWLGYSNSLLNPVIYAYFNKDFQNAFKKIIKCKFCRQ
Sequence of Glucocorticoid receptor (Homo sapiens) (P04150 whole entry): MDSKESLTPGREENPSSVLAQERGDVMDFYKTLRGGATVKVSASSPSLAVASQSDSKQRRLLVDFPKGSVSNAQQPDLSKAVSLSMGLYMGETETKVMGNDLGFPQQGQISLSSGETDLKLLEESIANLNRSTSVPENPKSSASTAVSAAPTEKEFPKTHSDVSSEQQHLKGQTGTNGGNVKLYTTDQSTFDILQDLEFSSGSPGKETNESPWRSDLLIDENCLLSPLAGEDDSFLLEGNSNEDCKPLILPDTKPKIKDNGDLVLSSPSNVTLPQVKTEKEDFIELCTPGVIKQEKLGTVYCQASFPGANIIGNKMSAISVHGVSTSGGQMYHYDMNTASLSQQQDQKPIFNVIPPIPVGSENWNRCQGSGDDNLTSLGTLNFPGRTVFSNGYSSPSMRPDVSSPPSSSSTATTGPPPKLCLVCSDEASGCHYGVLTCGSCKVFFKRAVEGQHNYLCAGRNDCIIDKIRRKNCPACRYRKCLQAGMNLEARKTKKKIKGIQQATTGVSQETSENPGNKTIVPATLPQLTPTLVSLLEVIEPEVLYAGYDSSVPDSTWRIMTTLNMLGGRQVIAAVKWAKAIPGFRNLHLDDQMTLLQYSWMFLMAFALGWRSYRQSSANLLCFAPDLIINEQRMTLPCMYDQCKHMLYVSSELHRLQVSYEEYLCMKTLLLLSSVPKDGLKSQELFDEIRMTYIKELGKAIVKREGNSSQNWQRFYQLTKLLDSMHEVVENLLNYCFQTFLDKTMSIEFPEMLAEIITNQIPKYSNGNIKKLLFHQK
Sequence of Beta-1 adrenergic receptor (Homo sapiens) (P08588 whole entry, looked up): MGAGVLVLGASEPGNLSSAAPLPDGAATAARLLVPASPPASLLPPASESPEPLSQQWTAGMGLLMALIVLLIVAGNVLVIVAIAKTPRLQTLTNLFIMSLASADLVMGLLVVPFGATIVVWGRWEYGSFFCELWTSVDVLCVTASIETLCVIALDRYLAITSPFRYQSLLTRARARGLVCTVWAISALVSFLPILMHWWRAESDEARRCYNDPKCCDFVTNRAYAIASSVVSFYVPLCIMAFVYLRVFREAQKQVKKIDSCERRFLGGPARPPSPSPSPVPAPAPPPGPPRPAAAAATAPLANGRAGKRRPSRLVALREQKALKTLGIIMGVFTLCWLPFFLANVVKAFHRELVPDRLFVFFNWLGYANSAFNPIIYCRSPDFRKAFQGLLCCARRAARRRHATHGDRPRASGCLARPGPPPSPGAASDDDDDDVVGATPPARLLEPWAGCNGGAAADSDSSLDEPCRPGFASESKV
Sequence of Adenosine receptor A1 (Homo sapiens) (P30542 whole entry): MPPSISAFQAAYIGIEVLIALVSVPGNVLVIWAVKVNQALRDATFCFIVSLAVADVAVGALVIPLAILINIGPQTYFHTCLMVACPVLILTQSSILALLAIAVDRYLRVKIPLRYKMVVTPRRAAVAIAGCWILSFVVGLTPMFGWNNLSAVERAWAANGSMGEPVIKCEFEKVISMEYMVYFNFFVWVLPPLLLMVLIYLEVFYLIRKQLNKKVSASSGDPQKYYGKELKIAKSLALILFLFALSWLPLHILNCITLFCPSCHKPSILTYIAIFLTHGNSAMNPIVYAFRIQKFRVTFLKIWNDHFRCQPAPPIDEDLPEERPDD
Sequence of D(2) dopamine receptor (Homo sapiens) (P14416 whole entry): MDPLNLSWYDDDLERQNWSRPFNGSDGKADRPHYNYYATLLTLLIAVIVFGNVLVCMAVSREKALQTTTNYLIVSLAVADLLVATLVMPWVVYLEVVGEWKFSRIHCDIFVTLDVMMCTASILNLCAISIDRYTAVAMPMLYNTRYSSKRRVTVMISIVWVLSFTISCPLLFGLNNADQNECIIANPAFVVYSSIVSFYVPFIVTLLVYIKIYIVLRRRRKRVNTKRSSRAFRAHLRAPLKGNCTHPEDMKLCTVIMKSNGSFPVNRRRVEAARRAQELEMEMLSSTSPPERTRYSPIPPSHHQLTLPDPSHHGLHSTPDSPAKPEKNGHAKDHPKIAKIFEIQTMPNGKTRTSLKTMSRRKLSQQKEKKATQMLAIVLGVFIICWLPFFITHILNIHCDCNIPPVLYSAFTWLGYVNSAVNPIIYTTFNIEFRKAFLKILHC

Cc1cc2cc(N/C(=N\C(=O)c3ccc(C(=O)N(C)C)nc3)N[C@H]3CCCCN(CC(=O)N4CCCC4)C3=O)ccc2o1
10 mg/kg: ED50 (Rattus norvegicus [17])
90%: inhibition in vivo at 15 mg/kg (Rattus norvegicus [19])
inactive: Activity [1] | Activity (Rattus norvegicus [2]) | Activity (Rattus norvegicus [3]) | Activity [4] | Activity [5] | Activity (Homo sapiens) | Activity [6] | Activity [7] | Activity [8] | Activity (Rattus norvegicus [9]) | Activity (Rattus norvegicus [10]) | Activity [11] | Activity [12] | Activity (Rattus norvegicus [13]) | Activity (Rattus norvegicus [14]) | Activity [21] | Activity [22] | Activity [23] | Activity [24] | Activity [25] | Activity [26] | Activity [28] | Activity [29] | Activity [30] | Activity (Rattus norvegicus [31]) | Activity (Rattus norvegicus [32]) | Activity [33] | Activity [34] | Activity [35]
2 mg/kg: ED50 (Rattus norvegicus [18])
31%: Activity (Rattus norvegicus [36])
> 30 µM: Ki [15]
54%: Activity (Rattus norvegicus [37])
36%: Activity (Rattus norvegicus [20])
2.5 µM: Activity (Plasma [27])
3.6 µM: Activity (Plasma [16])
> 10 µM: Ki (Trypsin)
